Measured values reported in ChEMBL document CHEMBL2346608, “New annelated thieno[2,3-e][1,2,3]triazolo[1,5-a]pyrimidines, with potent anticancer activity, designed through VLAK protocol” (2013).

Key:
Assay type in all cases: functional
SK-MEL-5 = assay: Antiproliferative activity against human SK-MEL-5 cells after 48 hrs by sulforhodamine B assay; conditions: SK-MEL-5, 48 h
In short: (§1)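 Cells grown in RPMI 1640 with 5% FBS and 2 mM L-glutamine, plated at 5000–40,000 cells/well and preincubated 24 h at 37 °C, 5% CO2. Five drug concentrations (10-fold or ½-log dilutions from DMSO stocks) applied for 48 h. TCA-fixed (final 10% adherent, 16% suspension), SRB-stained, A515 read. Growth versus time-zero and control wells gave GI50, TGI, LC50.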

OVCAR-3 = assay: Antiproliferative activity against human OVCAR3 cells after 48 hrs by sulforhodamine B assay; conditions: OVCAR-3, 48 h; in short: as §1
[1] = Antiproliferative activity against human HCC2998 cells after 48 hrs by sulforhodamine B assay; conditions: HCC 2998, 48 h; in short: as §1
CAKI-1 = assay: Antiproliferative activity against human CAKI-1 cells after 48 hrs by sulforhodamine B assay; conditions: CAKI-1, 48 h; in short: as §1
UACC-257 = assay: Antiproliferative activity against human UACC257 cells after 48 hrs by sulforhodamine B assay; conditions: UACC-257, 48 h
In short: (§2)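 Cells in RPMI 1640 with 5% FBS and 2 mM L-glutamine were seeded at 5000–40,000/well according to doubling time and preincubated 24 h at 37 °C in 5% CO2. Time-zero plates were TCA-fixed when drug was added. Five 10-fold or ½-log dilutions from DMSO stocks were added for 48 h. After SRB staining, A515 was read and GI50 derived from [(Ti−Tz)/(C−Tz)]×100 = 50.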

HOP-92 = assay: Antiproliferative activity against human HOP92 cells after 48 hrs by sulforhodamine B assay; conditions: HOP-92, 48 h; in short: as §1
OVCAR-5 = assay: Antiproliferative activity against human OVCAR5 cells after 48 hrs by sulforhodamine B assay; conditions: OVCAR-5, 48 h; in short: as §1
LOX IMVI = assay: Antiproliferative activity against human LOXIMVI cells after 48 hrs by sulforhodamine B assay; in short: as §1
KM12 = assay: Antiproliferative activity against human KM12 cells after 48 hrs by sulforhodamine B assay; conditions: KM12, 48 h; in short: as §1
786-0 = assay: Antiproliferative activity against human 786-0 cells after 48 hrs by sulforhodamine B assay; conditions: 786-0, 48 h; in short: as §1
SK-OV-3 = assay: Antiproliferative activity against human SKOV3 cells after 48 hrs by sulforhodamine B assay; conditions: SK-OV-3, 48 h; in short: as §1
PC-3 = assay: Antiproliferative activity against human PC3 cells after 48 hrs by sulforhodamine B assay; conditions: PC-3, 48 h; in short: as §1
NCI-H226 = assay: Antiproliferative activity against human NCI-H226 cells after 48 hrs by sulforhodamine B assay; conditions: NCI-H226, 48 h; in short: as §1
UACC-62 = assay: Antiproliferative activity against human UACC62 cells after 48 hrs by sulforhodamine B assay; conditions: UACC-62, 48 h; in short: as §2
NCI/ADR-RES = assay: Antiproliferative activity against human NCI/ADR-RES cells after 48 hrs by sulforhodamine B assay; in short: as §1
M14 = assay: Antiproliferative activity against human M14 cells after 48 hrs by sulforhodamine B assay; conditions: M14, 48 h; in short: as §1
HL-60 = assay: Antiproliferative activity against human HL60 (TB) cells after 48 hrs by sulforhodamine B assay; conditions: HL-60, 48 h
In short: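 NCI 60-cell panel protocol: cells in RPMI 1640 with 5% FBS and 2 mM L-glutamine, plated 24 h at 37 °C/5% CO2 before dosing. Compounds dissolved in DMSO and tested at five concentrations (10-fold or ½ log serial dilutions) for 48 h. Suspension cells fixed with 80% TCA (final 16%), SRB stained, absorbance at 515 nm. GI50 derived from time-zero-corrected growth.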

SK-MEL-28 = assay: Antiproliferative activity against human SK-MEL-28 cells after 48 hrs by sulforhodamine B assay; conditions: SK-MEL-28, 48 h; in short: as §1
A549 = assay: Antiproliferative activity against human A549 cells after 48 hrs by sulforhodamine B assay; conditions: A549, 48 h; in short: as §1
MDA-MB-435 = assay: Antiproliferative activity against human MDA-MB-435 cells after 48 hrs by sulforhodamine B assay; conditions: MDA-MB-435, 48 h; in short: as §1
SF-268 = assay: Antiproliferative activity against human SF268 cells after 48 hrs by sulforhodamine B assay; conditions: SF-268, 48 h; in short: as §1
[2] = Antiproliferative activity against human Hs 578T cells after 48 hrs by sulforhodamine B assay; in short: as §1
SW-620 = assay: Antiproliferative activity against human SW620 cells after 48 hrs by sulforhodamine B assay; conditions: SW-620, 48 h; in short: as §2
OVCAR-8 = assay: Antiproliferative activity against human OVCAR8 cells after 48 hrs by sulforhodamine B assay; conditions: OVCAR-8, 48 h; in short: as §1
SN12C = assay: Antiproliferative activity against human SN12C cells after 48 hrs by sulforhodamine B assay; in short: as §1
NCI-H23 = assay: Antiproliferative activity against human NCI-H23 cells after 48 hrs by sulforhodamine B assay; conditions: NCI-H23, 48 h; in short: as §1
SF-539 = assay: Antiproliferative activity against human SF539 cells after 48 hrs by sulforhodamine B assay; conditions: SF-539, 48 h; in short: as §1
[3] = read-out: pLC50 (the source's name) (converted)

## CN1CCN(CCCn2c(=O)c3sc4ncccc4c3n3nnc(-c4ccccc4)c23)CC1
SK-MEL-5
  GI50: 7.24 µM
  LC50: 26.3 µM
SK-MEL-5; read-out: pTGI (converted)
  TGI: 13.8 µM
OVCAR-3
  GI50: 2.29 µM
  LC50: 20.4 µM
OVCAR-3; read-out: pTGI (converted)
  TGI: 7.59 µM
[1]
  GI50: 6.76 µM
  LC50: 26.3 µM
[1]; read-out: pTGI (converted)
  TGI: 13.5 µM
CAKI-1
  GI50: 6.17 µM
CAKI-1; [3]
  CC50: 27.5 µM
CAKI-1; read-out: pTGI (converted)
  TGI: 12.9 µM
UACC-257
  GI50: 2.29 µM
  LC50: 20.4 µM
UACC-257; read-out: pTGI (converted)
  TGI: 7.59 µM
HOP-92
  GI50: 5.75 µM
HOP-92; [3]
  CC50: 28.8 µM
HOP-92; read-out: pTGI (converted)
  TGI: 12.9 µM
OVCAR-5
  GI50: 8.91 µM
  LC50: 32.4 µM
OVCAR-5; read-out: pTGI (converted)
  TGI: 17 µM
LOX IMVI
  GI50: 5.37 µM
LOX IMVI; [3]
  CC50: 25.1 µM
LOX IMVI; read-out: pTGI (converted)
  TGI: 11.5 µM
KM12
  GI50: 4.27 µM
  LC50: 24.5 µM
KM12; read-out: pTGI (converted)
  TGI: 10.7 µM
786-0
  GI50: 7.41 µM
786-0; [3]
  CC50: 28.8 µM
786-0; read-out: pTGI (converted)
  TGI: 14.5 µM
SK-OV-3
  GI50: 8.91 µM
  LC50: 28.2 µM
SK-OV-3; read-out: pTGI (converted)
  TGI: 15.8 µM
PC-3
  GI50: 6.31 µM
  LC50: 28.8 µM
PC-3; read-out: pTGI (converted)
  TGI: 13.5 µM
NCI-H226
  GI50: 7.41 µM
  LC50: 31.6 µM
NCI-H226; read-out: pTGI (converted)
  TGI: 15.1 µM
UACC-62
  GI50: 8.91 µM
  LC50 (concentration killing 50% of cells): 29.5 µM
UACC-62; read-out: pTGI (converted)
  TGI: 16.2 µM
NCI/ADR-RES
  GI50: 7.24 µM
  LC50: 28.2 µM
NCI/ADR-RES; read-out: pTGI (converted)
  TGI: 14.1 µM
M14
  GI50: 2.14 µM
  LC50: 20.9 µM
M14; read-out: pTGI (converted)
  TGI: 7.41 µM
HL-60
  GI50: 0.794 µM
HL-60; [3]
  CC50: 3.8 µM
HL-60; read-out: pTGI (converted)
  TGI: 1.74 µM
SK-MEL-28
  GI50: 8.71 µM
  LC50: 28.2 µM
SK-MEL-28; read-out: pTGI (converted)
  TGI: 15.8 µM
A549
  GI50: 6.76 µM
  LC50: 28.2 µM
A549; read-out: pTGI (converted)
  TGI: 13.8 µM
MDA-MB-435
  GI50: 1.17 µM
  LC50: 13.2 µM
MDA-MB-435; read-out: pTGI (converted)
  TGI: 3.02 µM
SF-268
  GI50: 6.46 µM
  LC50: 26.9 µM
SF-268; read-out: pTGI (converted)
  TGI: 13.2 µM
[2]
  GI50: 6.46 µM
  LC50: 39.8 µM
[2]; read-out: pTGI (converted)
  TGI: 16.2 µM
SW-620
  GI50: 5.37 µM
  LC50: 24.5 µM
SW-620; read-out: pTGI (converted)
  TGI: 11.5 µM
OVCAR-8
  GI50: 7.76 µM
  LC50: 30.2 µM
OVCAR-8; read-out: pTGI (converted)
  TGI: 15.5 µM
SN12C
  GI50: 7.24 µM
  LC50: 28.2 µM
SN12C; read-out: pTGI (converted)
  TGI: 14.1 µM
NCI-H23
  GI50: 8.13 µM
  LC50: 28.8 µM
NCI-H23; read-out: pTGI (converted)
  TGI: 15.5 µM
SF-539
  GI50: 5.75 µM
  LC50: 30.9 µM
SF-539; read-out: pTGI (converted)
  TGI: 13.5 µM
